Laboratory results: ChEMBL document CHEMBL1151736, “Design, synthesis, and biological evaluation of a series of 2-hydroxyisoquinoline-1,3(2H,4H)-diones as dual inhibitors of human immunodeficiency virus type 1 integrase and the reverse transcriptase RNase H domain” (J Med Chem, 2008)

How the values were obtained:
[1] = Cytotoxicity against human MT4 cells by MTT assay; assay type: cell-based
[2] = tested on: Human immunodeficiency virus 1; assay: Selectivity ratio of IC50 for HIV1 RNase H to IC50 for HIV1 integrase
Procedure, shortened: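 Ratio of the RNase H IC50 to the overall-integrase IC50. For RNase H, recombinant HIV-1 RT (4.5 pmol) was preincubated with compound for 10 min at 37 °C. It then ran 10 min at 37 °C on a 3H-RNA/DNA duplex with 6 mM MgCl2 and 80 mM KCl at pH 8.0, read by TCA-precipitated radioactivity. For integrase, ELISA used 1.6 µM integrase and 7 nM biotin/digoxigenin oligos with 10 mM MgCl2, 1 h at 37 °C.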

[3] = Inhibition of HIV1 RNase H; design: species or system Human immunodeficiency virus 1
[4] = target: T1, Human immunodeficiency virus type 1 integrase (Human immunodeficiency virus 1, UniProt Q7ZJM1)
T1 sequence (Q7ZJM1 whole entry): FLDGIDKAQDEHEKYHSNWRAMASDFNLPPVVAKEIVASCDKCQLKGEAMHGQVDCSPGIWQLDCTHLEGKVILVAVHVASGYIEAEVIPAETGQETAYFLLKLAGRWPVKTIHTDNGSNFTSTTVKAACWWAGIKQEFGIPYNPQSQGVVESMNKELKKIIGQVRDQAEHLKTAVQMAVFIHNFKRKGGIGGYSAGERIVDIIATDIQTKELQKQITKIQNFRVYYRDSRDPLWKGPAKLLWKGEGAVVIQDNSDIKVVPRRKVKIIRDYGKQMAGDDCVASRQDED

[5] = target: Human immunodeficiency virus type 1 reverse transcriptase (Human immunodeficiency virus 1) (UniProt Q72547); assay: Inhibition of HIV1 reverse transcriptase at 50 uM
Procedure, shortened: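 RNA-dependent DNA polymerase activity: recombinant RT preincubated 10 min at 37 °C with compound (1.0, 10.0, 50.0 µM), then 10 min at 37 °C with poly(A)-oligo(dT) 20 µg/mL, 20 µM dTTP plus [3H]dTTP, 5 mM MgCl2, 100 mM KCl, 10 mM DTT, 50 mM Tris-HCl pH 8.0; TCA-precipitated radioactivity on nitrocellulose; percent inhibition.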

[6] = tested on: Human immunodeficiency virus 1; assay: Antiviral activity against HIV1 3B infected in human MT4 cells assessed as inhibition virus-induced cytopathic effect by MTT assay; assay type: functional, organism-based; conditions: Human immunodeficiency virus 1, 3B
[7] = target: T1, Human immunodeficiency virus type 1 integrase; remark: listed apart in the source
[8] = target: T1, Human immunodeficiency virus type 1 integrase; remark: listed apart in the source

Compound | Ratio IC50 [2] | IC50 [3] | IC50 [4] | inhibition [5] | IC50 [7] | IC50 [8] | CC50 [1] | EC50 [6]
O=C1Cc2ccc([N+](=O)[O-])cc2C(=O)N1O | 5.6 | 48 µM | 8.5 µM | 40% | – | – | > 205 µM | > 205 µM
O=C(Cc1ccc(F)cc1)Nc1ccc2c(c1)C(=O)N(O)C(=O)C2 | 272 | 35.3 µM | 0.13 µM | 40% | 0.75 µM | 0.02 µM | > 116 µM | > 116 µM
O=C1Cc2ccc(-c3ccc(F)cc3)cc2C(=O)N1O | 15.8 | 22.2 µM | 1.47 µM | 60% | – | – | > 46 µM | > 46 µM
O=C(Nc1ccc2c(c1)C(=O)N(O)C(=O)C2)c1ccccc1 | 4.7 | 5.7 µM | 1.24 µM | 40% | – | – | 84 µM | 22 µM
O=C1Cc2ccc(O)cc2C(=O)N1O | 17 | 37.4 µM | 2.22 µM | 40% | – | – | > 48 µM | > 48 µM
O=C1Cc2ccc(I)cc2C(=O)N1O | 48.3 | 58 µM | 1.22 µM | 40% | – | – | > 70 µM | > 70 µM
O=C1Cc2ccccc2C(=O)N1O | – | 5.9 µM | 6.32 µM | 40% | – | – | – | –
O=C1Cc2ccc(-c3ccc(C(F)(F)F)cc3)cc2C(=O)N1O | 5.9 | 10.7 µM | 1.8 µM | 40% | – | – | > 47 µM | > 47 µM
O=C1Cc2ccc(-c3ccc(O)c(O)c3)cc2C(=O)N1O | 11.8 | 6.6 µM | 0.56 µM | 70% | – | – | > 89 µM | > 89 µM

Continued, in another order:

Ratio IC50 [2] | IC50 [3] | IC50 [4] | inhibition [5] | IC50 [7] | IC50 [8] | Compound | CC50 [1] | EC50 [6]
1.2 | 10.8 µM | 8.9 µM | 40% | – | – | O=C(Nc1ccc2c(c1)C(=O)N(O)C(=O)C2)c1cccc([N+](=O)[O-])c1 | – | –
36.1 | 28.9 µM | 0.8 µM | 40% | – | – | O=C1Cc2ccc(Cl)cc2C(=O)N1O | > 48 µM | > 48 µM
> 166 | > 96 µM | 0.58 µM | 40% | 1.4 µM | 0.9 µM | O=C1Cc2ccc(Br)cc2C(=O)N1O | > 64 µM | > 64 µM
69 | 40.7 µM | 0.59 µM | 40% | – | – | CC(=O)Nc1ccc2c(c1)C(=O)N(O)C(=O)C2 | > 250 µM | 148 µM
> 889 | > 80 µM | 0.09 µM | 40% | 7.79 µM | 0.1 µM | O=C(Cc1ccccc1)Nc1ccc2c(c1)C(=O)N(O)C(=O)C2 | > 121 µM | > 121 µM
> 47 | > 80 µM | 1.73 µM | 40% | – | – | O=C1Cc2ccc(-c3ccccc3)cc2C(=O)N1O | > 66 µM | > 66 µM
17.3 | 7.1 µM | 0.41 µM | 40% | – | – | O=C(Nc1ccc2c(c1)C(=O)N(O)C(=O)C2)c1ccc(F)cc1 | > 120 µM | > 120 µM
> 4.2 | > 80 µM | 18.8 µM | 40% | – | – | CCCCC(=O)Nc1ccc2c(c1)C(=O)N(O)C(=O)C2 | > 250 µM | > 250 µM
1.3 | 7.2 µM | 5.42 µM | 50% | – | – | O=C1Cc2ccc(-c3ccc(O)cc3)cc2C(=O)N1O | > 186 µM | > 186 µM
